Tests used:
[1] = target: T1, NAD-dependent protein deacetylase sirtuin-2 (Homo sapiens) (UniProt Q8IXJ6); assay: Inhibition of recombinant human C-terminal His-tagged SIRT2 (50 to 389 end residues) expressed in Escherichia coli at 10 uM using p53 derived (379 to 382 residues) fluorogenic peptide substrate RHKK(Ac)-AMC preincubated for 10 mins followed by substrate addition in presence of NAD+ by fluorescence assay relative to control
T1 sequence (whole entry): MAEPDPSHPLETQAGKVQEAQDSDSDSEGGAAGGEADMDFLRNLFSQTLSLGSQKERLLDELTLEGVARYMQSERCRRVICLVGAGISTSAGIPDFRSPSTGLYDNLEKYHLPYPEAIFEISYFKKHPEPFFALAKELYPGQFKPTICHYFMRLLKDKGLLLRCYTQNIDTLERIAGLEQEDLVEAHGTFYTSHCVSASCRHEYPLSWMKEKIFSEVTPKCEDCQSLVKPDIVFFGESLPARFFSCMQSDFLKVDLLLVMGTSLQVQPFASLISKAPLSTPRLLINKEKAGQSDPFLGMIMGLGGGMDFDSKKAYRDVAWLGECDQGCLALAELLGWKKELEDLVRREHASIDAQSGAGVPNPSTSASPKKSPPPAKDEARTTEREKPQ
Procedure, shortened: (§1)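 Two-step fluorogenic assay with p53 379–382 RHKK(Ac)-AMC. Compound (from 10 mM DMSO stock) preincubated ~10 min with human SIRT before substrate addition. Developer then releases fluorophore, read at ex 360/em 460 nm.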

[2] = target: T2, NAD-dependent protein deacetylase sirtuin-2 (Homo sapiens, UniProt Q8IXJ6); assay: Inhibition of recombinant human C-terminal His-tagged SIRT2 (50 to 389 end residues) expressed in Escherichia coli using p53 derived (379 to 382 residues) fluorogenic peptide substrate RHKK(Ac)-AMC preincubated for 10 mins followed by substrate addition in presence of NAD+ by fluorescence assay; procedure, shortened: as §1
T2 sequence (Q8IXJ6 whole entry): T1 sequence (whole entry)

SMILES | inhibition [1] | IC50 [2]
COc1cccc(CNC2CCc3c(sc4ncn(Cc5ccccc5OC)c(=O)c34)C2)c1 (stereo not given) | 69% | 13.4 µM
COc1ccccc1CNC1CCc2c(sc3ncn(Cc4ccccc4OC)c(=O)c23)C1 (stereo not given) | 72% | 9.59 µM
COc1ccc(CNC2CCc3c(sc4ncn(Cc5c(OC)ccc6ccccc56)c(=O)c34)C2)cn1 (stereo not given) | 83% | 1.9 µM
COc1ccc2ccccc2c1Cn1cnc2sc(CCNC3CCOCC3)c(C)c2c1=O | 68% | 8.15 µM
O=c1c2c3c(sc2ncn1Cc1cccc2cccnc12)CC(NCc1ccccn1)CC3 (stereo not given) | 87% | 2.61 µM
O=c1c2c3c(sc2ncn1Cc1cccc2cccnc12)CC(NCc1ccccc1)CC3 (stereo not given) | 93% | 2.5 µM
O=c1c2c3c(sc2ncn1Cc1cccc2cccnc12)CC(NC1CCc2ccccc21)CC3 (stereo not given) | 91% | 3.09 µM
COc1ccc2ccccc2c1Cn1cnc2sc3c(c2c1=O)CCC(NCc1ccncc1)C3 (stereo not given) | 95% | 1.2 µM
O=c1c2c3c(sc2ncn1Cc1cccc2ccccc12)CC(NCCc1ccncc1)CC3 (stereo not given) | 75% | 5.79 µM
O=c1c2c3c(sc2ncn1Cc1cccc2cccnc12)CC(NCc1cccc(Cl)c1)CC3 (stereo not given) | 88% | 2.84 µM
O=c1c2c3c(sc2ncn1Cc1cccc2cccnc12)CC(NCc1cccnc1)CC3 (stereo not given) | 91% | 2.92 µM
O=c1c2c3c(sc2ncn1Cc1cccc(-c2ccccc2)c1)CC(NCCN1CCCC1)CC3 (stereo not given) | 77% | 3.78 µM
O=c1c2c3c(sc2ncn1Cc1cccc2cccnc12)CC(NCc1ccccc1Cl)CC3 (stereo not given) | 85% | 3.8 µM
COc1ccc(NC2CCc3c(sc4ncn(Cc5cccc6cccnc56)c(=O)c34)C2)cc1 (stereo not given) | 82% | 2.48 µM
COc1ccccc1Cn1cnc2sc3c(c2c1=O)CCC(NCc1ccccc1)C3 (stereo not given) | 75% | 10.4 µM
COc1ccc2ccccc2c1Cn1cnc2sc3c(c2c1=O)CCC(NCc1cccc(F)c1)C3 (stereo not given) | 73% | 4.07 µM
Cc1nn(C)c(C)c1CNC1CCc2c(sc3ncn(Cc4ccc5ccccc5c4)c(=O)c23)C1 (stereo not given) | 87% | 7.43 µM
O=c1c2c3c(sc2ncn1Cc1cccc2cccnc12)CC(NC1CCCc2ccccc21)CC3 (stereo not given) | 80% | 5.49 µM
O=c1c2c3c(sc2ncn1Cc1cccc2ccccc12)CC(NCc1ccccn1)CC3 (stereo not given) | 81% | 7.68 µM
COc1ccc(CNC2CCc3c(sc4ncn(Cc5ccc6ccccc6c5)c(=O)c34)C2)cn1 (stereo not given) | 76% | 10.2 µM
O=c1c2c3c(sc2ncn1Cc1cccc(-c2ccccc2)c1)CC(NC1CCOCC1)CC3 (stereo not given) | 93% | 1.74 µM
COc1ccccc1CNC1CCc2c(sc3ncn(Cc4c(OC)ccc5ccccc45)c(=O)c23)C1 (stereo not given) | 89% | 2.24 µM
O=c1c2c3c(sc2ncn1Cc1cccc2ccccc12)CC(NCc1ccco1)CC3 (stereo not given) | 70% | 7.61 µM
O=c1c2c3c(sc2ncn1Cc1cccc(-c2ccccc2)c1)CC(NC1CCCC1)CC3 (stereo not given) | 98% | 1.52 µM

SMILES | inhibition [1] | IC50 [2]
COc1ccc2ccccc2c1Cn1cnc2sc3c(c2c1=O)CCC(NCc1c(C)noc1C)C3 (stereo not given) | 87% | 4 µM
Cc1noc(C)c1CNC1CCc2c(sc3ncn(Cc4cccc5cccnc45)c(=O)c23)C1 (stereo not given) | 80% | 6.94 µM
COc1ccccc1Cn1cnc2sc3c(c2c1=O)CCC(NCC1CCCCC1)C3 (stereo not given) | 79% | 9.18 µM
COc1ccccc1Cn1cnc2sc3c(c2c1=O)CCC(NC1CCc2ccccc21)C3 (stereo not given) | 70% | 16.3 µM
O=c1c2c3c(sc2ncn1Cc1cccc2ccccc12)CC(NCc1ccncc1)CC3 (stereo not given) | 92% | 3.58 µM
O=c1c2c3c(sc2ncn1Cc1cccc2cccnc12)CC(NCCC1CCCCC1)CC3 (stereo not given) | 81% | 5.85 µM
COc1ccc(CNC2CCc3c(sc4ncn(Cc5ccc6ccccc6c5)c(=O)c34)C2)cc1 (stereo not given) | 86% | 3.82 µM
COc1ccc2ccccc2c1Cn1cnc2sc3c(c2c1=O)CCC(NCCc1cccnc1)C3 (stereo not given) | 66% | 10.3 µM
O=c1c2c3c(sc2ncn1Cc1cccc2cccnc12)CC(NCc1cccs1)CC3 (stereo not given) | 88% | 2.56 µM
O=c1c2c3c(sc2ncn1Cc1cccc2cccnc12)CC(NCc1ccc(Cl)cc1)CC3 (stereo not given) | 94% | 1.27 µM
COc1ccc2ccccc2c1Cn1cnc2sc3c(c2c1=O)CCC(NCc1ccco1)C3 (stereo not given) | 78% | 5.24 µM
Cc1noc(C)c1CNC1CCc2c(sc3ncn(Cc4cccc5ccccc45)c(=O)c23)C1 (stereo not given) | 85% | 1.85 µM
COc1ccc2ccccc2c1Cn1cnc2sc3c(c2c1=O)CCC(NCC1CCOC1)C3 (stereo not given) | 85% | 6.03 µM
Cc1nn(C)c(C)c1CNC1CCc2c(sc3ncn(Cc4cccc5ccccc45)c(=O)c23)C1 (stereo not given) | 85% | 4.2 µM
COc1ccccc1CNC1CCc2c(sc3ncn(Cc4cccc5cccnc45)c(=O)c23)C1 (stereo not given) | 85% | 5.61 µM
O=c1c2c3c(sc2ncn1Cc1ccc2ccccc2c1)CC(NCc1ccccn1)CC3 (stereo not given) | 81% | 8.67 µM
O=c1c2c3c(sc2ncn1Cc1cccc2ccccc12)CC(NCc1cccnc1)CC3 (stereo not given) | 89% | 2.99 µM
O=c1c2c3c(sc2ncn1Cc1cccc(-c2ccccc2)c1)CC(NCCC1CCCCC1)CC3 (stereo not given) | 90% | 3.74 µM
COc1ccc(CNCCc2sc3ncn(Cc4c(OC)ccc5ccccc45)c(=O)c3c2C)cc1 | 89% | 3.36 µM
Cc1ccc(NC2CCc3c(sc4ncn(Cc5cccc6cccnc56)c(=O)c34)C2)cc1 (stereo not given) | 78% | 4.25 µM
O=c1c2c3c(sc2ncn1Cc1ccc2ccccc2c1)CC(NCc1ccncc1)CC3 (stereo not given) | 92% | 3.14 µM
O=c1c2c3c(sc2ncn1Cc1cccc2ccccc12)CC(NCc1cncnc1)CC3 (stereo not given) | 86% | 6.45 µM
O=c1c2c3c(sc2ncn1Cc1cccc2cccnc12)CC(NCc1ccncc1)CC3 (stereo not given) | 83% | 3.68 µM
COc1ccc(CNC2CCc3c(sc4ncn(Cc5cccc6ccccc56)c(=O)c34)C2)cn1 (stereo not given) | 75% | 7.59 µM

SMILES | inhibition [1] | IC50 [2]
COc1ccc2ccccc2c1Cn1cnc2sc3c(c2c1=O)CCC(NCc1ccccn1)C3 (stereo not given) | 83% | 3.12 µM
O=c1c2c3c(sc2ncn1Cc1cccc(-c2ccccc2)c1)CC(NCC1CCOC1)CC3 (stereo not given) | 91% | 2.58 µM
COc1ccc2ccccc2c1Cn1cnc2sc3c(c2c1=O)CCC(NCc1cccs1)C3 (stereo not given) | 69% | 6.03 µM
O=c1c2c3c(sc2ncn1Cc1cccc2ccccc12)CC(NCC1CCCO1)CC3 (stereo not given) | 67% | 12.5 µM
COc1ccc2ccccc2c1Cn1cnc2sc3c(c2c1=O)CCC(NC1CCCC1)C3 (stereo not given) | 99% | 1.18 µM
COc1ccc(CNC2CCc3c(sc4ncn(Cc5cccc6cccnc56)c(=O)c34)C2)cc1 (stereo not given) | 95% | 1.83 µM
COc1ccc2ccccc2c1Cn1cnc2sc3c(c2c1=O)CCC(NCC1CCCCC1)C3 (stereo not given) | 97% | 1.65 µM
COc1ccc2ccccc2c1Cn1cnc2sc3c(c2c1=O)CCC(NC1CCOCC1)C3 (stereo not given) | 96% | 1.11 µM
COc1ccc2ccccc2c1Cn1cnc2sc3c(c2c1=O)CCC(NCC1CCCO1)C3 (stereo not given) | 90% | 1.9 µM
O=c1c2c3c(sc2ncn1Cc1cccc2cccnc12)CC(NCc1ccco1)CC3 (stereo not given) | 80% | 4.16 µM
O=c1c2c3c(sc2ncn1Cc1cccc(-c2ccccc2)c1)CC(NCCN1CCOCC1)CC3 (stereo not given) | 77% | 3.14 µM
O=c1c2c3c(sc2ncn1Cc1cccc2cccnc12)CC(NCc1cccc(F)c1)CC3 (stereo not given) | 94% | 1.72 µM
O=c1c2c3c(sc2ncn1Cc1cccc2cccnc12)CC(NCC1CCCCC1)CC3 (stereo not given) | 94% | 2.43 µM
COc1ccc2ccccc2c1Cn1cnc2sc(CCNCc3ccncc3)c(C)c2c1=O | 94% | 2.93 µM
O=c1c2c3c(sc2ncn1Cc1ccc2ccccc2c1)CC(NCc1cncnc1)CC3 (stereo not given) | 88% | 5.3 µM
COc1ccc(CNC2CCc3c(sc4ncn(Cc5cccc6cccnc56)c(=O)c34)C2)cn1 (stereo not given) | 90% | 2.65 µM
O=c1c2c3c(sc2ncn1Cc1ccc2ccccc2c1)CC(NCCc1ccncc1)CC3 (stereo not given) | 72% | 9.6 µM
O=c1c2c3c(sc2ncn1Cc1ccc2ccccc2c1)CC(NCc1ccccc1)CC3 (stereo not given) | 71% | 5.45 µM
O=c1c2c3c(sc2ncn1Cc1ccc2ccccc2c1)CC(NCC1CCCCC1)CC3 (stereo not given) | 87% | 5.53 µM
O=c1c2c3c(sc2ncn1Cc1ccc2ccccc2c1)CC(NCC1CCCO1)CC3 (stereo not given) | 71% | 13.1 µM
O=c1c2c3c(sc2ncn1Cc1cccc2ccccc12)CC(NCCc1cccnc1)CC3 (stereo not given) | 80% | 9.57 µM
COc1ccc(CNC2CCc3c(sc4ncn(Cc5cccc6ccccc56)c(=O)c34)C2)cc1 (stereo not given) | 78% | 3.2 µM
